Entries after “also recorded” stand apart in the source; their conditions may differ. Where two headings read alike, the source gives them in different places.
Tests used:
healthy male subjects [1] = assay: First-in-human single ascending dose study: safety and tolerability; assay type: in vivo
In short: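 Six cohorts were randomized 6 active vs 2 placebo (5 vs 2 in cohort 1), with two sentinel subjects dosed 48 h ahead. Dosing was a 30-min IV infusion. Cohorts 1–3 used sterile water diluent and an 18G cannula. Cohorts 4–6 used 5% glucose at 1 mg/mL, a 16G cannula in the largest antecubital vein and a 5 mL 5% glucose flush. Monitoring covered AEs, physical examinations, vital signs, 24-h Holter and laboratory tests; discharge was at 7 days.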

[2] = Pharmacokinetics after 30-minute intravenous infusion; assay type: in vivo, human
In short: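 Healthy men received a 30-min IV infusion of test compound. Serum levels were measured by validated LC‑MS/MS (lower limit of quantification 5 ng/mL), with samples taken after each ECG extraction. Noncompartmental analysis was done per dose level. Values below the limit were set to zero before Tmax and treated as missing after Tmax.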

healthy male subjects [3] = assay: 24-hour Holter ECG: QTcF, QT subintervals and concentration-effect analysis; assay type: in vivo, human; details: for ΔΔ Tp‐Tend / ΔΔJp‐Tpc / ΔΔQRS / ΔΔQTcF: model prediction at geometric mean Cmax
In short: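 Healthy men aged 18–45 received a 30-min IV infusion of test compound or 0.9% NaCl placebo, randomized and double-blind. 12-lead Holter recording ran for 24 h from just before dosing. At set times subjects lay supine for at least 8 min, and triplicate ECGs were extracted from the last 3 min. A blinded operator used global median beat analysis. QT was Fridericia-corrected and split into QRS, Jp‑Tpc and Tp‑Tend. Placebo-corrected change from baseline was modelled linearly against concentration, with subject as a random effect, and predicted at geometric mean Cmax per dose.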

healthy male subjects [4] = assay: Tremorography; assay type: in vivo, human; details: all dose levels
In short: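 A three-axis accelerometer was taped to the dorsal mid third ray of the right hand. Subjects sat semirecumbent with the arm extended horizontally, hand dorsum up, at predefined pre- and post-dose times. Each axis was bandpass filtered at 1–20 Hz (zero-phase third-order Butterworth). Power spectral densities were combined by L1-norm, and the read-outs were peak frequency and its amplitude.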

KCa2 channel [5] = assay: In vitro inhibition of KCa2 channels; assay type: biochemical; details: equivalent of 0.77 µM
KCa2 channel [6] = details: cited from earlier work
[7] = system: Kv11.1 (human ether‐à‐go‐go‐related gene) channel; details: read-out: IC50 for the Kv11.1 channel; in vitro; ref unpublished data; cited from earlier work
[8] = in man, assumed; cited from earlier work
minipigs = details: high dose levels (equivalent to 27.3 mg/kg in man); cited from earlier work
conscious pigs = details: ref unpublished data; cited from earlier work
[9] = in vitro, 30 µM (estimated concentration: 12,000 ng/mL); preclinical; cited from earlier work
[10] = cited from earlier work
[11] = 2 mg/kg, mean volume 15.0 mL, 6 subjects
[12] = 2 mg/kg, mean volume 33.3 mL, 6 subjects
[13] = 1.5 and 2 mg/kg, 3+3 subjects, changed formulation
[14] = 3 and 4 mg/kg, 3+3 subjects, changed formulation
[15] = 5 and 6 mg/kg, 3+3 subjects, changed formulation

CN(CC#N)C(=O)C[C@H](Nc1nc2ccccc2[nH]1)c1cccc(C(F)(F)F)c1 [AP30663]
Number of AEs (healthy male subjects [1]; 1 mg/kg, 5 subjects): 1 | Number of infusion site AEs (healthy male subjects [1]; 1 mg/kg, 5 subjects): 1 | Severity of AEs (healthy male subjects [1]; 1 mg/kg, 5 subjects): Mild | Number of subjects with AEs (healthy male subjects [1]; 1 mg/kg, 5 subjects, AEs considered related): 1 (20%) | Median duration of AEs (healthy male subjects [1]; 1 mg/kg, 5 subjects, subject lost to follow-up, AE ongoing at day 7): >7 days ^a | Median duration of AEs (healthy male subjects [1]; [11]): 0.521 days | Number of AEs (healthy male subjects [1]; [11]): 4 | Number of infusion site AEs (healthy male subjects [1]; [11]): 4 | Number of subjects with AEs (healthy male subjects [1]; [11]): 4 (67%) | Severity of AEs (healthy male subjects [1]; [11]): Mild | Median duration of AEs (healthy male subjects [1]; [12]): 32 days | Number of AEs (healthy male subjects [1]; [12]): 10 | Number of infusion site AEs (healthy male subjects [1]; [12]): 10 | Number of subjects with AEs (healthy male subjects [1]; [12]): 5 (83%) | Severity of AEs (healthy male subjects [1]; [12]): Mild | Median duration of AEs (healthy male subjects [1]; [13]): 1.08 days | Number of AEs (healthy male subjects [1]; [13]): 3 | Number of infusion site AEs (healthy male subjects [1]; [13]): 3 | Number of subjects with AEs (healthy male subjects [1]; [13]): 1 (33%) | Severity of AEs (healthy male subjects [1]; [13]): Mild | duration of hardening of the vein upon palpation until resolved (healthy male subjects [1]; 2 subjects in cohort 3): ~4 months | Median duration of AEs (healthy male subjects [1]; [14]): 13 days | Number of AEs (healthy male subjects [1]; [14]): 2 | Number of infusion site AEs (healthy male subjects [1]; [14]): 2 | Number of subjects with AEs (healthy male subjects [1]; [14]): 1 (33%) | Severity of AEs (healthy male subjects [1]; [14]): Mild | Median duration of AEs (healthy male subjects [1]; [15]): 22 days | Number of AEs (healthy male subjects [1]; [15]): 2 | Number of infusion site AEs (healthy male subjects [1]; [15]): 2 | Number of subjects with AEs (healthy male subjects [1]; [15]): 1 (33%) | Severity of AEs (healthy male subjects [1]; [15]): Mild | central nervous system symptoms or signs (healthy male subjects [1]; all dose levels): no symptoms or signs of engagement of the central nervous system | serious AEs (healthy male subjects [1]; all dose levels): No serious AEs | number of AEs related to the administration site (healthy male subjects [1]; cohorts 1–3): 15 | subjects with AEs related to the administration site (healthy male subjects [1]; cohorts 1–3, 10 of 17 subjects): 59% | subjects with AEs related to the administration site (healthy male subjects [1]; cohorts 4–6, 9 of 18 subjects): 50% | number of AEs related to the administration site (healthy male subjects [1]; cohorts 4–6, changed administration procedure): 15 | overall safety and tolerability (healthy male subjects [1]; doses up to 6 mg/kg): safe and systemically well‐tolerated; also recorded: safe and well‐tolerated systemically | time to full recovery of infusion site AEs (healthy male subjects [1]; in vivo): up to 110 days | related AEs that were related to the infusion site (healthy male subjects [1]; mild, temporary): 33 of 34 | number of AEs considered related to AP30663 administration (healthy male subjects [1]; of 73 AEs in 30 of 47 subjects): 34 | Geometric mean Cmax of AP30663 ([2]; 1 mg/kg, 5 mg/mL): 3398 ng/mL | Geometric mean Cmax of AP30663 ([2]; 1.5 mg/kg, 1 mg/mL): 4428 ng/mL | Geometric mean Cmax of AP30663 ([2]; 2 mg/kg, 1 mg/mL): 4644 ng/mL | Geometric mean Cmax of AP30663 ([2]; 2 mg/kg, 5 mg/mL): 6609 ng/mL | Geometric mean Cmax of AP30663 ([2]; 2 mg/kg, 10 mg/mL): 7154 ng/mL | Geometric mean Cmax of AP30663 ([2]; 3 mg/kg, 1 mg/mL): 7950 ng/mL | Geometric mean Cmax of AP30663 ([2]; 4 mg/kg, 1 mg/mL): 7994 ng/mL | Geometric mean Cmax of AP30663 ([2]; 5 mg/kg, 1 mg/mL): 7941 ng/mL | observed maximum total plasma concentration ([2]; 6 mg/kg dose level): around 25.5 µM | Geometric mean Cmax of AP30663 ([2]; 6 mg/kg, 1 mg/mL): 10245 ng/mL | dose proportionality of Cmax ([2]; 1-6 mg/kg): less than dose proportional increase | median Tmax ([2]; 30‐minute linear infusion): 30 min | Volume of distribution ([2]; highest dose levels): 98.4 L | clearance ([2]; lower dose levels): 11.5 L/h | Volume of distribution ([2]; lowest dose): 65.8 L | mean clearance ([2]; overall): 12.5 ± 3.2 L/h | clearance ([2]; three highest dose levels): 15.9 L/h | dose normalized Cmax and area under the curve (AUC) ([2]; with increasing doses): decreased with increasing doses | ΔΔ Tp‐Tend (healthy male subjects [3]; 1 mg/kg, 5 mg/mL): 1.9 ± 1.3 ms | ΔΔJp‐Tpc (healthy male subjects [3]; 1 mg/kg, 5 mg/mL): 6.2 ± 3.0 ms | ΔΔQRS (healthy male subjects [3]; 1 mg/kg, 5 mg/mL): 1.0 ± 1.0 ms | ΔΔQTcF (healthy male subjects [3]; 1 mg/kg, 5 mg/mL, mean ± SD): 10.5 ± 3.3 ms | ΔΔ Tp‐Tend (healthy male subjects [3]; 1.5 mg/kg, 1 mg/mL): 2.6 ± 1.4 ms | ΔΔJp‐Tpc (healthy male subjects [3]; 1.5 mg/kg, 1 mg/mL): 7.0 ± 3.0 ms | ΔΔQRS (healthy male subjects [3]; 1.5 mg/kg, 1 mg/mL): 0.9 ± 1.0 ms | ΔΔQTcF (healthy male subjects [3]; 1.5 mg/kg, 1 mg/mL): 11.8 ± 3.4 ms | ΔΔ Tp‐Tend (healthy male subjects [3]; 2 mg/kg, 1 mg/mL): 2.8 ± 1.4 ms | ΔΔJp‐Tpc (healthy male subjects [3]; 2 mg/kg, 1 mg/mL): 7.2 ± 3.0 ms | ΔΔQRS (healthy male subjects [3]; 2 mg/kg, 1 mg/mL): 0.9 ± 1.9 ms | ΔΔQTcF (healthy male subjects [3]; 2 mg/kg, 1 mg/mL): 12.0 ± 3.5 ms | ΔΔ Tp‐Tend (healthy male subjects [3]; 2 mg/kg, 5 mg/mL): 4.1 ± 1.7 ms | ΔΔJp‐Tpc (healthy male subjects [3]; 2 mg/kg, 5 mg/mL): 8.8 ± 3.3 ms | ΔΔQRS (healthy male subjects [3]; 2 mg/kg, 5 mg/mL): 0.6 ± 1.1 ms | ΔΔQTcF (healthy male subjects [3]; 2 mg/kg, 5 mg/mL): 14.4 ± 3.9 ms | ΔΔ Tp‐Tend (healthy male subjects [3]; 2 mg/kg, 10 mg/mL): 4.5 ± 1.8 ms | ΔΔJp‐Tpc (healthy male subjects [3]; 2 mg/kg, 10 mg/mL): 9.2 ± 3.3 ms | ΔΔQRS (healthy male subjects [3]; 2 mg/kg, 10 mg/mL): 0.5 ± 1.1 ms | ΔΔQTcF (healthy male subjects [3]; 2 mg/kg, 10 mg/mL): 15.1 ± 4.1 ms | ΔΔ Tp‐Tend (healthy male subjects [3]; 3 mg/kg, 1 mg/mL): 5.0 ± 1.9 ms | ΔΔJp‐Tpc (healthy male subjects [3]; 3 mg/kg, 1 mg/mL): 9.8 ± 3.5 ms | ΔΔQRS (healthy male subjects [3]; 3 mg/kg, 1 mg/mL): 0.4 ± 1.2 ms | ΔΔQTcF (healthy male subjects [3]; 3 mg/kg, 1 mg/mL): 16.0 ± 4.3 ms | ΔΔ Tp‐Tend (healthy male subjects [3]; 4 mg/kg, 1 mg/mL): 5.0 ± 1.9 ms | ΔΔJp‐Tpc (healthy male subjects [3]; 4 mg/kg, 1 mg/mL): 9.9 ± 3.5 ms | ΔΔQRS (healthy male subjects [3]; 4 mg/kg, 1 mg/mL): 0.4 ± 1.2 ms | ΔΔQTcF (healthy male subjects [3]; 4 mg/kg, 1 mg/mL): 16.1 ± 4.3 ms | ΔΔ Tp‐Tend (healthy male subjects [3]; 5 mg/kg, 1 mg/mL): 5.0 ± 1.9 ms | ΔΔJp‐Tpc (healthy male subjects [3]; 5 mg/kg, 1 mg/mL): 9.8 ± 3.5 ms | ΔΔQRS (healthy male subjects [3]; 5 mg/kg, 1 mg/mL): 0.4 ± 1.2 ms | ΔΔQTcF (healthy male subjects [3]; 5 mg/kg, 1 mg/mL): 16.0 ± 4.3 ms | ΔΔ Tp‐Tend (healthy male subjects [3]; 6 mg/kg, 1 mg/mL): 6.5 ± 2.3 ms | ΔΔJp‐Tpc (healthy male subjects [3]; 6 mg/kg, 1 mg/mL): 11.7 ± 3.9 ms | ΔΔQRS (healthy male subjects [3]; 6 mg/kg, 1 mg/mL): 0.1 ± 1.4 ms | effect on PR interval (healthy male subjects [3]; all dose levels): no effect | effect on P‐wave duration (healthy male subjects [3]; all dose levels): no effect | effect on QRS duration (healthy male subjects [3]; all dose levels): no effect | effect on QTcF interval and QT subintervals (healthy male subjects [3]; all dose levels): dose‐dependent transient effect | effect on RR interval (healthy male subjects [3]; all dose levels): no effect | subjects with QTcF interval exceeding 450 ms (healthy male subjects [3]; any dose level): no subject | subjects with QTcF interval prolongation of > 60 ms (healthy male subjects [3]; any dose level): no subject | slope of concentration-effect on Tp‐Tend interval (± standard error) (healthy male subjects [3]; prespecified linear model, P = 0.001): 0.670 ± 0.221 ms/(ug/mL) | slope of concentration-effect on QTcF interval (± standard error) (healthy male subjects [3]; prespecified linear model, P = 0.003): 1.201 ± 0.431 ms/(ug/mL) | slope of concentration-effect on Jp‐Tpc interval (± standard error) (healthy male subjects [3]; prespecified linear model, P = 0.007): 0.799 ± 0.327 ms/(ug/mL) | slope of concentration-effect on QRS duration (± standard error) (healthy male subjects [3]; prespecified linear model, P = 0.870): −0.145 ± 0.129 ms/(ug/mL) | tremorography mean amplitude (healthy male subjects [4]): 0.2 mG^2•Hz^‐1 | tremorography recordings (healthy male subjects [4]): normal and unchanged | IC50 for the KCa2 channel, equivalent concentration (KCa2 channel [5]): ~ 300 ng/mL | inhibition of KCa2 channel subclasses (KCa2 channel [6]): inhibits all three subclasses of KCa2 channels | IC50 (KCa2 channel [6]; read-out: IC50 for the KCa2 channel, preclinical, no reference given): 770 nM | IC50 (KCa2 channel [6]; read-out: IC50 for the KCa2 channels, in vitro, ref unpublished data): ~1000 nM | IC50 [7]: 4000 nM | free fraction [8]: 6.4% | tremor (minipigs): induced tremor | atrial refractoriness (conscious pigs): selectively increase atrial refractoriness; also recorded: increased atrial refractoriness | conversion of vernakalant‐resistant AF (conscious pigs): converted vernakalant‐resistant AF | effect on ventricular repolarization (conscious pigs): little or no effect | reinduction of AF (conscious pigs): prevented its reinduction | effect on the ventricular interval [9]: no effect

CN(CCOc1ccc(NS(C)(=O)=O)cc1)CCc1ccc(NS(C)(=O)=O)cc1 [Dofetilide, dofetilide]
effect on Jp‐Tpc interval per concentration [10]: 14.1 ms per ng/mL | effect on Tp‐Tend interval per concentration [10]: 14.5 ms per ng/mL
